In ChEMBL document CHEMBL4396951, “Optimization and anti-inflammatory evaluation of methyl gallate derivatives as a myeloid differentiation protein 2 inhibitor” (Bioorg Med Chem, 2019):
Calls of active or inactive are those of the source. The calls are words filed in the database; no cut-off is given here.

Assays:
[1] = system: Mus musculus; assay: Antiinflammatory activity in oral dosed LPS-induced C57BL/6 mouse model of acute lung injury assessed as reduction in ICAM-1 mRNA expression in lung tissue after 6 hrs by qRT-PCR analysis; assay type: functional, organism-based
Outline: (§1)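 Male C57BL/6 mice dosed orally with compound (10 or 20 mg/kg/day in 0.5% CMC-Na, 3 days), then LPS challenge. Lungs harvested 6 h later; RNA extracted with TRIZOL and TNF-α, IL-6, ICAM-1, VCAM-1 and MCP-1 mRNA measured by qRT-PCR.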

[2] = system: Mus musculus; assay: Antiinflammatory activity in oral dosed LPS-induced C57BL/6 mouse model of acute lung injury assessed as reduction in VCAM-1 mRNA expression in lung tissue after 6 hrs by qRT-PCR analysis; assay type: functional, organism-based; outline: as §1
[3] = system: Mus musculus; assay: Antiinflammatory activity in LPS-induced C57BL/6 mouse model of acute lung injury assessed as reduction in macrophage infiltration by measuring CD68 expression at 10 to 20 mg/kg/day, po for 3 days followed by LPS-stimulation measured after 6 hrs by immunohistochemistry; assay type: functional, organism-based
Outline: (§2)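 Male C57BL/6 mice (18–22 g) randomized to four groups. Compound given orally in 0.5% CMC-Na at 10 or 20 mg/kg/day for 3 consecutive days; controls received vehicle. LPS challenge; killed 6 h later. Left-lung BALF (saline 3 × 0.5 mL) centrifuged at 1000 rpm, 10 min, 4 °C: supernatant used for protein and ELISA TNF-α/IL-6, pellet for total cell count. Serum cytokines also measured by ELISA. Wet/dry ratio from middle right lobe dried at 65 °C for 72 h. Lung sections (5 μm) stained with H&E or for CD68 by IHC (citrate antigen retrieval, pH 6.5; DAB detection); n = 3.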

[4] = system: Mus musculus; assay: Antiinflammatory activity in oral dosed LPS-induced C57BL/6 mouse model of acute lung injury assessed as reduction in MCP-1 mRNA expression in lung tissue after 6 hrs by qRT-PCR analysis; assay type: functional, organism-based; outline: as §1
[5] = system: Peritoneal macrophage; assay: Antiinflammatory activity in C57BL/6 mouse primary peritoneal macrophages assessed as inhibition of LPS-induced IL-6 production at 10 uM preincubated for 30 mins followed by LPS stimulation and measured after 24 hrs by sandwich ELISA relative to control; assay type: functional; settings: C57BL/6, Peritoneal macrophage
Outline: (§3)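 Thioglycollate-elicited mouse peritoneal macrophages in RPMI-1640/10% FBS. Compound pretreatment for 30 min (10 μM for single-point screening, graded concentrations for dose-response), then 0.5 μg/mL LPS for 24 h. TNF-α and IL-6 in culture medium measured by sandwich ELISA and normalized to total protein in cell lysates; n = 3.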

[6] = system: Mus musculus; assay: Antiinflammatory activity in oral dosed LPS-induced C57BL/6 mouse model of acute lung injury assessed as reduction in TNF-alpha mRNA expression in lung tissue after 6 hrs by qRT-PCR analysis; assay type: functional, organism-based; outline: as §1
[7] = system: Mus musculus; assay: Antiinflammatory activity in oral dosed LPS-induced C57BL/6 mouse model of acute lung injury assessed as reduction in IL-6 mRNA expression in lung tissue after 6 hrs by qRT-PCR analysis; assay type: functional, organism-based; outline: as §1
[8] = system: Peritoneal macrophage; assay: Antiinflammatory activity in C57BL/6 mouse primary peritoneal macrophages assessed as inhibition of LPS-induced MCP1 mRNA expression preincubated for 30 mins followed by LPS stimulation and measured after 6 hrs by qRT-PCR analysis; assay type: functional, cell-based
Outline: (§4)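 Thioglycollate-elicited peritoneal macrophages (C57BL/6 mice, 3 mL 6% thioglycollate i.p.), harvested by PBS/30 μM EDTA lavage, cultured in RPMI-1640 with 10% FBS at 37 °C, 5% CO2. Pretreatment with compound at graded concentrations for 30 min, then LPS for 6 h. TRIZOL RNA extraction; qRT-PCR with values normalized to β-actin mRNA.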

[9] = system: Mus musculus; assay: Antiinflammatory activity in LPS-induced C57BL/6 mouse model of acute lung injury assessed as restoration of normal alveolar structure at 10 to 20 mg/kg/day, po for 3 days followed by LPS-stimulation measured after 6 hrs by haematoxylin and eosin staining-based light microscopic analysis; assay type: functional, organism-based; outline: as §2
[10] = species: Mus musculus; assay: Inhibition of MAPK in C57BL/6 mouse primary peritoneal macrophages assessed as reduction in JNK phosphorylation at 10 uM preincubated for 30 mins followed by LPS-stimulation measured after 20 mins by Western blot analysis
Outline: (§5)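 Peritoneal macrophages pretreated with vehicle (DMSO) or 10 μM compound for 30 min, then 0.5 μg/mL LPS for 20 min. Total protein run on 10% SDS-PAGE and blotted to PVDF. p-JNK/JNK, p-p38/p38 and p-ERK/ERK detected by western blot and quantified by densitometry; n = 3.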

[11] = system: BEAS-2B; assay: Cytotoxicity against human BEAS2B cells up to 50 uM; assay type: cell-based
Outline: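 BEAS-2B cells pretreated with compound at graded concentrations up to 50 μM for 30 min, then incubated without LPS for 24 h; compared against a DMSO group; n = 3.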

[12] = system: Mus musculus; assay: Antiinflammatory activity in oral dosed LPS-induced C57BL/6 mouse model of acute lung injury assessed as reduction in TNFalpha levels in BALF for 3 days followed by LPS-stimulation measured after 6 hrs; assay type: functional, organism-based; outline: as §2
[13] = system: Peritoneal macrophage; assay: Antiinflammatory activity in C57BL/6 mouse primary peritoneal macrophages assessed as inhibition of LPS-induced ICAM1 mRNA expression preincubated for 30 mins followed by LPS stimulation and measured after 6 hrs by qRT-PCR analysis; assay type: functional, cell-based; outline: as §4
[14] = system: Mus musculus; assay: Antiinflammatory activity in oral dosed LPS-induced C57BL/6 mouse model of acute lung injury assessed as reduction in IL-6 levels in serum for 3 days followed by LPS-stimulation measured after 6 hrs; assay type: functional, organism-based; outline: as §2
[15] = system: Mus musculus; assay: Antiinflammatory activity in LPS-induced C57BL/6 mouse model of acute lung injury assessed as reduction in total protein levels in BALF at 10 to 20 mg/kg/day, po for 3 days followed by LPS-stimulation measured after 6 hrs; assay type: functional, organism-based; outline: as §2
[16] = Stability of compound in pH 7.4 phosphate buffer at 20 uM measured up to 25 mins by UV-VIS spectroscopy; assay type: physicochemical; settings: pH 7.4, 25 min
[17] = system: Mus musculus; assay: Antiinflammatory activity in oral dosed LPS-induced C57BL/6 mouse model of acute lung injury assessed as reduction in TNFalpha levels in serum for 3 days followed by LPS-stimulation measured after 6 hrs; assay type: functional, organism-based; outline: as §2
[18] = system: Peritoneal macrophage; assay: Antiinflammatory activity in C57BL/6 mouse primary peritoneal macrophages assessed as inhibition of LPS-induced VCAM1 mRNA expression preincubated for 30 mins followed by LPS stimulation and measured after 6 hrs by qRT-PCR analysis; assay type: functional, cell-based; outline: as §4
[19] = species: Mus musculus; assay: Inhibition of MAPK in C57BL/6 mouse primary peritoneal macrophages assessed as reduction in P38 phosphorylation at 10 uM preincubated for 30 mins followed by LPS-stimulation measured after 20 mins by Western blot analysis; outline: as §5
[20] = system: Peritoneal macrophage; assay: Antiinflammatory activity in C57BL/6 mouse primary peritoneal macrophages assessed as inhibition of LPS-induced TNFalpha production preincubated for 30 mins followed by LPS stimulation and measured after 24 hrs by sandwich ELISA; assay type: functional, cell-based; outline: as §3
[21] = species: Mus musculus; assay: Inhibition of MAPK in C57BL/6 mouse primary peritoneal macrophages assessed as reduction in ERK phosphorylation at 10 uM preincubated for 30 mins followed by LPS-stimulation measured after 20 mins by Western blot analysis; outline: as §5
[22] = system: Peritoneal macrophage; assay: Antiinflammatory activity in C57BL/6 mouse primary peritoneal macrophages assessed as inhibition of LPS-induced TNFalpha mRNA expression preincubated for 30 mins followed by LPS stimulation and measured after 6 hrs by qRT-PCR analysis; assay type: functional, cell-based; outline: as §4
[23] = system: Peritoneal macrophage; assay: Antiinflammatory activity in C57BL/6 mouse primary peritoneal macrophages assessed as inhibition of LPS-induced TNFalpha production at 10 uM preincubated for 30 mins followed by LPS stimulation and measured after 24 hrs by sandwich ELISA relative to control; assay type: functional; settings: C57BL/6, Peritoneal macrophage; outline: as §3
[24] = system: Peritoneal macrophage; assay: Antiinflammatory activity in C57BL/6 mouse primary peritoneal macrophages assessed as inhibition of LPS-induced IL-6 mRNA expression preincubated for 30 mins followed by LPS stimulation and measured after 6 hrs by qRT-PCR analysis; assay type: functional, cell-based; outline: as §4
[25] = system: Peritoneal macrophage; assay: Antiinflammatory activity in C57BL/6 mouse primary peritoneal macrophages assessed as inhibition of LPS-induced IL-6 production preincubated for 30 mins followed by LPS stimulation and measured after 24 hrs by sandwich ELISA; assay type: functional, cell-based; outline: as §3
[26] = system: Mus musculus; assay: Antiinflammatory activity in oral dosed LPS-induced C57BL/6 mouse model of acute lung injury assessed as reduction in IL-6 levels in BALF for 3 days followed by LPS-stimulation measured after 6 hrs; assay type: functional, organism-based; outline: as §2
[27] = system: Mus musculus; assay: Antiinflammatory activity in LPS-induced C57BL/6 mouse model of acute lung injury assessed as reduction in total cells in BALF at 10 to 20 mg/kg/day, po for 3 days followed by LPS-stimulation measured after 6 hrs by cell counting based method; assay type: functional, organism-based; outline: as §2
[28] = system: Mus musculus; assay: Antiinflammatory activity in LPS-induced C57BL/6 mouse model of acute lung edema assessed as decrease in lung wet/dry ratio at 20 mg/kg/day, po for 3 days followed by LPS-stimulation measured after 6 hrs; assay type: functional, organism-based; outline: as §2

O=C(Nc1ccc2c(c1)CCC2)c1cc(O)c(O)c(O)c1
Activity [1]: Active
Activity [2]: Active
Activity [3]: Active
Activity [4]: Active
inhibition at 10 µM [5]: 89%
Activity [6]: Active
Activity [7]: Active
inhibition [8]: Dose-dependent effect
Activity [9]: Active
inhibition [10]: Active
Activity [11]: Non-Toxic
inhibition [12]: Dose-dependent effect
inhibition [13]: Dose-dependent effect
inhibition [14]: Dose-dependent effect
Activity [15]: Active
Stability [16]: Stable
inhibition [17]: Dose-dependent effect
inhibition [18]: Dose-dependent effect
inhibition [19]: Active
inhibition [20]: Dose-dependent effect
IC50 ([20]; C57BL/6, Peritoneal macrophage): 1230 nM
inhibition [21]: Active
inhibition [22]: Dose-dependent effect
inhibition at 10 µM [23]: 72.2%
inhibition [24]: Dose-dependent effect
inhibition [25]: Dose-dependent effect
IC50 ([25]; C57BL/6, Peritoneal macrophage): 702 nM
inhibition [26]: Dose-dependent effect
Activity [27]: Active
Activity [28]: Active
